Common to all, as to assay type: functional
Assay [1] deals with Human alphaherpesvirus 1. Kind of assay: The minimum inhibitory concentration was measured on E6SM cells against TK+/TK-Herpes simplex virus type 1 (VMW1837 strain). The method, boiled down: (§1)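 Antiviral endpoint was the concentration reducing virus-induced cytopathicity by 50% in […] cell cultures. Values are means of two to six independent determinations.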
The next assay has as its system Vaccinia virus. In words: The minimum inhibitory concentration was measured on E6SM cells against Vaccinia virus. Conditions: Orthopoxvirus vaccinia. The gist of the method: as §1
For the next assay, the system named is Cytomegalovirus. In words: The minimum inhibitory concentration was measured on HEL cells against Cytomegalovirus virus (Davis strain). Conditions: Human betaherpesvirus 5. The gist of the method:
(§2)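 Antiviral endpoint was the concentration reducing virus plaque formation by 50% in HEL cell cultures. Values are means of two to six independent determinations.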

Assay [2] deals with Human alphaherpesvirus 1. In words: The minimum inhibitory concentration was measured on E6SM cells against Herpes simplex virus type 1 (F strain). The gist of the method: as §1
Another assay deals with E6SM. Kind of assay: The minimum inhibitory concentration was measured on E6SM cells for morphological alteration. Conditions: Homo sapiens. The gist of the method:
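In uninfected E6SM cells, the value is the concentration giving a microscopically detectable change in normal cell morphology. Values are means of two to six independent determinations.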

For assay [3], the system named is Human alphaherpesvirus 3. In words: The minimum inhibitory concentration was measured on HEL cells against TK-Varicella zoster virus (YS-R strain). Conditions: Human alphaherpesvirus 3, ys-r. The method, boiled down: as §2
The test system of assay [4] is HEL. Kind of assay: The […] was measured on HEL cells in cell growth. Conditions: Homo sapiens.
Assay [5] in a line: The minimum inhibitory concentration was measured on E6SM cells against Herpes simplex virus type 1 (McIntyre strain). Conditions: Human alphaherpesvirus 1. The gist of the method:
as §1

Assay [6] relates to Human alphaherpesvirus 3. In words: The minimum inhibitory concentration was measured on HEL cells against TK-Varicella zoster virus (07/1 strain). The gist of the method:
as §2

In assay [7] the test system is Human alphaherpesvirus 1. Kind of assay: The minimum inhibitory concentration was measured on E6SM cells against TK-Herpes simplex virus type 1 (B2006 strain). The gist of the method:
as §1

For a further assay, the system named is Human betaherpesvirus 5. Kind of assay: The minimum inhibitory concentration was measured on HEL cells against Cytomegalovirus virus (AD-169 strain). The method, boiled down:
as §2

Assay [8] deals with Human alphaherpesvirus 3. In words: The minimum inhibitory concentration was measured on HEL cells against Varicella zoster virus (OKA strain). Conditions: Human alphaherpesvirus 3, oka. The method, boiled down: as §2
Assay [9] concerns Human alphaherpesvirus 3. Kind of assay: The minimum inhibitory concentration was measured on HEL cells against Varicella zoster virus (YS strain). The method, boiled down:
as §2

Assay [10] is described as follows: The minimum inhibitory concentration was measured against Herpes simplex virus type 1 (KOS strain) on E6SM cells. Conditions: Human alphaherpesvirus 1. The gist of the method: as §1
Assay [11] concerns HEL. Kind of assay: The minimum inhibitory concentration was measured on HEL cells against Cytomegalovirus virus (Davis strain); (<100>40). Conditions: Homo sapiens. The gist of the method: as §2
Assay [12] deals with HEL. Kind of assay: The minimum inhibitory concentration was measured on HEL cells against Cytomegalovirus virus (AD-169 strain); (<100>40). Conditions: Homo sapiens. The gist of the method: as §2
The test system of assay [13] is HEL. In words: The minimum inhibitory concentration was measured on E6SM cells against Vesicular stomatitis virus. Conditions: Homo sapiens. The gist of the method:
as §1

In assay [14] the test system is HEL. In words: The minimum inhibitory concentration was measured on HEL cells against Cytomegalovirus virus (AD-169 strain); (<400>100). Conditions: Homo sapiens. The gist of the method: as §2
Assay [15] relates to HEL. Kind of assay: The minimum inhibitory concentration was measured on HEL cells against Cytomegalovirus virus (Davis strain); (<400>100). Conditions: Homo sapiens. The gist of the method:
as §2

Eight molecules from ChEMBL document CHEMBL1127471, “Tricyclic analogues of acyclovir and ganciclovir. Influence of substituents in the heterocyclic moiety on the antiviral activity” (1994) can be followed below.

Converted amounts (≈) assume the structure as drawn. Where only a bound is given, the exact number is not on record here.

As to `Cc1cnc2nc3c(c(O)n12)NCN3COCCO`, the MIC is over 120 µg/mL with Human alphaherpesvirus 1 [1]; over 150 µg/mL with Vaccinia virus; over 50 µg/mL with Cytomegalovirus; 0.1 µg/mL (≈ 0.377 µM) against Human alphaherpesvirus 1 [2]; over 100 µg/mL in the assay with E6SM; over 50 µg/mL against Human alphaherpesvirus 3 [3]. In addition, the MIC against HEL [4] is over 200 µg/mL; in [5], 0.5 µg/mL (≈ 1.88 µM); against Human alphaherpesvirus 3 [6], over 50 µg/mL; in the assay on Human alphaherpesvirus 1 [7], over 50 µg/mL; with Human betaherpesvirus 5, over 50 µg/mL; against Human alphaherpesvirus 3 [8], over 50 µg/mL. Further, the MIC was over 50 µg/mL in the assay with Human alphaherpesvirus 3 [9] and 2.1 µg/mL (≈ 7.92 µM) in assay [10].
On to `OCCOCN1CNc2c1nc1nc(-c3ccc(Br)cc3)cn1c2O`, for which the MIC against Human alphaherpesvirus 1 [1] is over 70 µg/mL; against Vaccinia virus it was over 70 µg/mL; with HEL [11] it was over 40 µg/mL; in the assay with Human alphaherpesvirus 1 [2], 2 µg/mL (≈ 4.92 µM); in the assay with E6SM, at least 70 µg/mL; in the assay with HEL [12], over 40 µg/mL. The MIC against Human alphaherpesvirus 3 [3] was 230 µg/mL (≈ 566 µM); with HEL [4], over 200 µg/mL; in assay [5], 0.2 µg/mL (≈ 0.492 µM); with Human alphaherpesvirus 3 [6], 125 µg/mL (≈ 308 µM); in the assay on Human alphaherpesvirus 3 [8] it was 1 µg/mL (≈ 2.46 µM); with Human alphaherpesvirus 3 [9], 4 µg/mL (≈ 9.85 µM). The MIC in [10] turned out to be 0.6 µg/mL (≈ 1.48 µM).
Take `CC(C)(C)c1cn2c(O)c3c(nc2n1)N(COCCO)CN3`: the MIC against Human alphaherpesvirus 1 [1] was over 125 µg/mL; against Vaccinia virus, over 250 µg/mL; against Human alphaherpesvirus 1 [2] it was 4 µg/mL (≈ 13 µM); in the assay with E6SM it was over 250 µg/mL; in the assay on HEL [13] it was over 125 µg/mL; in the assay on Human alphaherpesvirus 3 [3], 127 µg/mL (≈ 413 µM). Moreover, the MIC with HEL [4] was 167 µg/mL (≈ 543 µM); with HEL [14] it was over 100 µg/mL; in assay [5], 2 µg/mL (≈ 6.51 µM); in the assay with HEL [15], over 100 µg/mL; against Human alphaherpesvirus 3 [6], 40 µg/mL (≈ 130 µM); in the assay with Human alphaherpesvirus 3 [8], 1 µg/mL (≈ 3.25 µM). The MIC is 2.2 µg/mL (≈ 7.16 µM) in the assay with Human alphaherpesvirus 3 [9] and 4.5 µg/mL (≈ 14.6 µM) in [10].
As to `Cc1cn2c(O)c3c(nc2n1)N(COC(CO)CO)CN3`, the MIC was 1.6 µg/mL (≈ 5.42 µM) against Human alphaherpesvirus 1 [1]; over 175 µg/mL with Vaccinia virus; over 50 µg/mL with Cytomegalovirus; 0.005 µg/mL (≈ 0.0169 µM) against Human alphaherpesvirus 1 [2]; over 175 µg/mL with E6SM; 15 µg/mL (≈ 50.8 µM) in the assay with Human alphaherpesvirus 3 [3]. Also, the MIC in the assay on HEL [4] was over 200 µg/mL; in [5], 0.02 µg/mL (≈ 0.0677 µM); in the assay with Human alphaherpesvirus 3 [6] it was 15 µg/mL (≈ 50.8 µM); against Human alphaherpesvirus 1 [7] it was 31 µg/mL (≈ 105 µM); in the assay on Human betaherpesvirus 5, over 50 µg/mL; in the assay on Human alphaherpesvirus 3 [8], 1 µg/mL (≈ 3.39 µM). For the same molecule, the results for the MIC (against Human alphaherpesvirus 3 [9]; in [10]) were 12 µg/mL (≈ 40.6 µM) and 0.015 µg/mL (≈ 0.0508 µM), respectively.
Take `CC(C)(C)c1cn2c(O)c3c(nc2n1)N(COC(CO)CO)CN3`: the MIC with Human alphaherpesvirus 1 [1] is 0.7 µg/mL (≈ 2.07 µM); with Vaccinia virus it was over 135 µg/mL; in the assay with Cytomegalovirus, over 50 µg/mL; in the assay with Human alphaherpesvirus 1 [2] it was 0.1 µg/mL (≈ 0.296 µM); against E6SM it was over 175 µg/mL; against Human alphaherpesvirus 3 [3], 50 µg/mL (≈ 148 µM). Also, the MIC was over 200 µg/mL against HEL [4]; 0.1 µg/mL (≈ 0.296 µM) in [5]; 50 µg/mL (≈ 148 µM) against Human alphaherpesvirus 3 [6]; over 70 µg/mL with Human alphaherpesvirus 1 [7]; over 50 µg/mL against Human betaherpesvirus 5; 5 µg/mL (≈ 14.8 µM) against Human alphaherpesvirus 3 [8]. In addition, the MIC is over 20 µg/mL in the assay on Human alphaherpesvirus 3 [9] and 0.035 µg/mL (≈ 0.104 µM) in assay [10].
Turning to `Cc1cn2c(O)c3c(nc2n1)N(COCCO)C(Br)N3` (centres undefined), the MIC was over 125 µg/mL in the assay with Human alphaherpesvirus 1 [1]; over 250 µg/mL with Vaccinia virus; 150 µg/mL (≈ 436 µM) in the assay with Human alphaherpesvirus 1 [2]; over 250 µg/mL with E6SM; 185 µg/mL (≈ 538 µM) against Human alphaherpesvirus 3 [3]; over 200 µg/mL in the assay on HEL [4]. Also, the MIC against HEL [14] was over 100 µg/mL; in [5], 150 µg/mL (≈ 436 µM); in the assay on HEL [15] it was over 100 µg/mL; in the assay with Human alphaherpesvirus 3 [6], 180 µg/mL (≈ 523 µM); in the assay on Human alphaherpesvirus 3 [8], 215 µg/mL (≈ 625 µM); with Human alphaherpesvirus 3 [9], 220 µg/mL (≈ 639 µM). Also, the MIC in [10] is 95 µg/mL (≈ 276 µM).
In the case of `OCCOCN1CNc2c1nc1nc(-c3ccccc3)cn1c2O`, the MIC is over 70 µg/mL with Human alphaherpesvirus 1 [1]; over 100 µg/mL in the assay with Vaccinia virus; 166 µg/mL (≈ 507 µM) against Cytomegalovirus; 0.7 µg/mL (≈ 2.14 µM) in the assay on Human alphaherpesvirus 1 [2]; over 100 µg/mL with E6SM; 67 µg/mL (≈ 205 µM) in the assay with Human alphaherpesvirus 3 [3]. Further, the MIC against HEL [4] was 45 µg/mL (≈ 137 µM); against HEL [14] it was over 100 µg/mL; in assay [5], 0.2 µg/mL (≈ 0.611 µM); in the assay on Human alphaherpesvirus 3 [6], 67 µg/mL (≈ 205 µM); in the assay on Human alphaherpesvirus 3 [8], 1.3 µg/mL (≈ 3.97 µM); against Human alphaherpesvirus 3 [9], 1.4 µg/mL (≈ 4.28 µM). In addition, the MIC in assay [10] was 0.4 µg/mL (≈ 1.22 µM).
Take `OCC(CO)OCN1CNc2c1nc1nc(-c3ccccc3)cn1c2O`: the MIC in the assay on Human alphaherpesvirus 1 [1] was 0.5 µg/mL (≈ 1.4 µM); against Vaccinia virus, over 90 µg/mL; in the assay with Cytomegalovirus it was 7 µg/mL (≈ 19.6 µM); against Human alphaherpesvirus 1 [2] it was 0.005 µg/mL (≈ 0.014 µM); with E6SM, over 175 µg/mL; in the assay on Human alphaherpesvirus 3 [3], 1 µg/mL (≈ 2.8 µM). The MIC in the assay on HEL [4] is over 200 µg/mL; in [5], 0.005 µg/mL (≈ 0.014 µM); against Human alphaherpesvirus 3 [6] it was 3 µg/mL (≈ 8.39 µM); against Human alphaherpesvirus 1 [7], over 30 µg/mL; with Human betaherpesvirus 5, 20 µg/mL (≈ 56 µM); in the assay with Human alphaherpesvirus 3 [8], 0.4 µg/mL (≈ 1.12 µM). Besides, the MIC amounted to 3 µg/mL (≈ 8.39 µM) with Human alphaherpesvirus 3 [9] and 0.02 µg/mL (≈ 0.056 µM) in [10].
